Data: ChEMBL document CHEMBL2062466, “Synthesis, DNA binding and antileishmanial activity of low molecular weight bis-arylimidamides” (Eur J Med Chem, 2012)

Key:
[1] = tested on: Leishmania amazonensis; test: Antileishmanial activity against intracellular Leishmania amazonensis; type: functional, organism-based
[2] = tested on: Leishmania donovani; test: Antileishmanial activity against intracellular Leishmania donovani; type: functional, organism-based
[3] = tested on: L6; test: Cytotoxicity against rat L6 cells; type: cell-based
[4] = tested on: Nucleic Acid; test: Binding affinity to poly(dA-dT)n DNA assessed as increase in melting temperature at 0.3 mol compound per mole of DNA by spectrophotometry; type: nucleic-acid assay
Method in brief: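 Thermal melting monitored by UV absorbance in 1 cm quartz cuvettes, heated at 0.5 °C/min under thermistor control. CAC 10 buffer: cacodylic acid 10 mM, EDTA 1 mM, NaCl 100 mM, pH 7.0. DNA concentration set from absorbance at 260 nm. Complex at 0.3 mol compound per mol DNA, with DNA alone as control. ΔTm taken from the peak of first-derivative (dA/dT) curves.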

[5] = Selectivity index, ratio of IC50 for rat L6 cells to IC50 for intracellular Leishmania donovani; type: toxicity, cell-based
[6] = tested on: Mus musculus; test: Toxicity in uninfected mouse assessed as induction of severe tremors at 30 mg/kg, ip measured 10 mins post dose; type: organism-based; design: dose 30 mg/kg, route intraperitoneal; conditions: in vivo
[7] = tested on: Mus musculus; test: Toxicity in uninfected mouse assessed as induction of severe tremors at 10 mg/kg, ip measured 40 mins post dose; type: organism-based; design: dose 10 mg/kg, route intraperitoneal; conditions: in vivo

SMILES	IC50 [1]	IC50 [2]	IC50 [3]	ΔTm [4]	Selectivity Index [5]	Activity [6]	Activity [7]
CC(C)Oc1cc(NC(=N)c2ccccn2)ccc1-c1ccc(NC(=N)c2ccccn2)cc1OC(C)C.Cl.Cl	0.14 µM	0.025 µM	22.9 µM	0.1 °C	916	Toxic	
N=C(Nc1ccc(Cc2ccc(NC(=N)c3ccccn3)cc2)cc1)c1ccccn1	> 10 µM		93.5 µM	2.1 °C			
N=C(Nc1ccc(NC(=N)c2ncccn2)cc1)c1ncccn1			> 207 µM	0 °C			
CC(C)Oc1cc(NC(=N)c2ccccn2)ccc1-c1ccc(-c2ccc(NC(=N)c3ccccn3)cc2OC(C)C)o1			3 µM	6 °C			
N=C(Nc1ccc(NC(=N)c2ccccn2)cc1)c1ccccn1	> 10 µM		> 212 µM	0 °C			
Cl.Cl.N=C(Nc1ccc(Oc2ccc(NC(=N)c3ccccn3)cc2)cc1)c1ccccn1	0.67 µM	0.028 µM	5 µM	5.2 °C	178	Toxic	
Cl.Cl.N=C(Nc1ccc(-c2ccc(NC(=N)c3ccccn3)cc2)cc1)c1ccccn1	0.76 µM	0.079 µM	46.9 µM	6 °C	594	Toxic	Toxic
N=C(Nc1ccc(COCc2ccc(NC(=N)c3ccccn3)cc2)cc1)c1ccccn1	1.1 µM		21.6 µM	4 °C			
N=C(Nc1ccccn1)c1ccc(C(=N)Nc2ccccn2)cc1	5.1 µM		> 202 µM	0.5 °C			
